Measured values: ChEMBL document CHEMBL1152221, “Synthesis and activity of substituted carbamates as potentiators of the alpha4beta2 nicotinic acetylcholine receptor” (Bioorg Med Chem Lett, 2008)
Active and inactive are the calls of the source. The rule behind the calls is not given here.

Legend:
[1] = molecular target: T1, Neuronal acetylcholine receptor; alpha4/beta2 (Homo sapiens) (UniProt P17787+P43681); experiment: Activity at human alpha4beta2 nAChR assessed as potentiation of nicotine-induced response by fluorescent Ca2+ flux assay relative to nicotine
[2] = molecular target: T1, Neuronal acetylcholine receptor; alpha4/beta2 (Homo sapiens); experiment: Activity at human alpha4beta2 nAChR assessed as potentiation of nicotine-induced response by fluorescent Ca2+ flux assay
[3] = Clearance in Sprague-Dawley rat; assay type: ADME, organism-based; conditions: in vivo
[4] = molecular target: Neuronal acetylcholine receptor; alpha4/beta2 (Rattus norvegicus) (UniProt P09483+P12390); experiment: Displacement of [3H]cystisine from alpha4beta2 nAChR in rat cerebral cortical membrane at >=30 uM; assay type: cell membranes
[5] = molecular target: Neuronal acetylcholine receptor; alpha3/beta2 (Homo sapiens) (UniProt P17787+P32297); experiment: Activity at human alpha3beta2 nAChR expressed in Xenopus oocytes assessed as potentiation of acetylcholine-induced response by patch-clamp electrophysiology; assay type: cell-based; conditions: Oocyte
[6] = molecular target: Neuronal acetylcholine receptor; alpha3/beta4 (Homo sapiens) (UniProt P30926+P32297); experiment: Activity at human alpha3beta4 nAChR expressed in Xenopus oocytes assessed as potentiation of acetylcholine-induced response by patch-clamp electrophysiology; assay type: cell-based; conditions: Oocyte
[7] = Ratio of drug level in brain to plasma in Sprague-Dawley rat; assay type: ADME, organism-based; conditions: brain and plasma
LLC-PK1 = experiment: Efflux ratio of permeability from […] in human MDR1 transfected pig LLC-PK1 cells at 5 uM after 2 hrs; assay type: ADME, cell-based, Sus scrofa; conditions: llc-pk1, 2 h
How it was run: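 MDR1-LLC-PK1 cells were seeded at 200,000 cells/well on membrane filters. Transport was run manually on day 5 after plating, in both A-to-B and B-to-A directions, in the presence of 0.1% bovine serum albumin.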

[8] = Metabolic stability in rat liver microsomes; assay type: ADME, Microsome; conditions: read-out: Stability
[9] = Metabolic stability in human liver microsomes; assay type: ADME, Microsome; conditions: read-out: Stability

| Efficacy [1] [%] | EC12 [2] [µM] | SMILES | also measured |
| --- | --- | --- | --- |
| 106 | 0.4 | CC(C)c1cc(C(C)C)n(C[C@H](OC(=O)Nc2ccc(C(F)(F)F)cc2)C(C)C)n1 |  |
| 7 | > 100 | CC(C)c1cc(C(C)C)n(C[C@H](OC(=O)Nc2ccncc2)C(C)C)n1 |  |
| 100 | 0.11 | CCOc1ccc(NC(=O)O[C@@H](Cn2nc(C(C)C)cc2C(C)C)C(C)C)cc1 | clearance [3]: 30 mL/min/kg; Activity [4]: inactive |
| 10 | 2.4 | CC(C)[C@H](Cn1nc(C(F)(F)F)cc1-c1ccccc1)OC(=O)Nc1ccc(F)cc1F |  |
| 9 | > 100 | Cc1ccccc1NC(=O)O[C@@H](Cn1nc(C(C)C)cc1C(C)C)C(C)C |  |
| 95 | 0.57 | CC[C@H](Cn1nc(C(F)(F)F)cc1C1CCCC1)OC(=O)Nc1ccc(F)cc1F | clearance [3]: 70.5 mL/min/kg |
| 77 | 0.14 | COc1ccc(NC(=O)O[C@@H](Cn2nc(C(C)C)cc2C(C)C)C(C)C)cc1 |  |
| 10 | > 100 | CC(C)c1cc(C(C)C)n([C@@H](C)[C@@H](C)OC(=O)Nc2ccc(F)cc2F)n1 (racemic) |  |
| 15 | 0.7 | CC(C)c1cc(C(C)C)n(C[C@@H](C)OC(=O)Nc2ccc(F)cc2F)n1 |  |
| 13 | 2.7 | CC(C)c1cc(C(C)C)n(C[C@H](OC(=O)NC2CCCCC2)C(C)C)n1 |  |
| 83 | 0.38 | CC[C@H](Cn1nc(C(C)C)cc1C(C)C)OC(=O)Nc1ccc(F)cc1F |  |
| 50 | 0.21 | CCc1cc(C(F)(F)F)nn1C[C@H](OC(=O)Nc1ccc(F)cc1F)C(C)C |  |
| 6 | > 50 | CC(C)[C@H](Cn1cccn1)OC(=O)Nc1ccc(F)cc1F |  |
| 15 | 1.18 | CC[C@H](Cn1nc(C)cc1C)OC(=O)Nc1ccc(F)cc1F |  |
| 54 | 0.7 | CC[C@H](Cn1nc(C(F)(F)F)cc1C1CC1)OC(=O)Nc1ccc(F)cc1F |  |
| 16 | 3.9 | CC(C)[C@H](Cn1nc(C(F)(F)F)cc1C(F)(F)F)OC(=O)Nc1ccc(F)cc1F |  |
| 11 | 3.7 | CC(C)c1cc(C(C)C)n(CC(OC(=O)Nc2ccc(F)cc2F)C(C)(C)C)n1 (racemic) |  |
| 107 | 0.33 | CCCOc1ccc(NC(=O)O[C@@H](Cn2nc(C(C)C)cc2C(C)C)C(C)C)cc1 |  |

| Efficacy [1] [%] | EC12 [2] [µM] | SMILES | also measured |
| --- | --- | --- | --- |
| 88 | 0.38 | CC[C@H](Cn1nc(C(F)(F)F)cc1C1CCCCC1)OC(=O)Nc1ccc(F)cc1F |  |
| 73 | 0.25 | CC(C)c1cc(C(C)C)n([C@@H]2CCC[C@H]2OC(=O)Nc2ccc(F)cc2F)n1 |  |
| 91 | 0.33 | CC(C)c1cc(C(C)C)n(C[C@H](OC(=O)Nc2ccc(Cl)cc2)C(C)C)n1 |  |
| 25 | 0.31 | CC(C)c1cc(C(C)C)n(C[C@H](NC(=O)Nc2ccc(F)cc2F)C(C)C)n1 | EC12 [5]: > 100 µM; EC12 [6]: > 100 µM; clearance [3]: 50 mL/min/kg; Kp [7]: 1; Ratio (LLC-PK1): 1.1 |
| 76 | 0.25 | CC(C)c1cc(C(C)C)n(C[C@H](OC(=O)Nc2ccc(F)cc2F)C(C)C)n1 | EC12 [5]: > 100 µM; EC12 [6]: > 100 µM; microsomal CLint [8]: > 399 µL/min/mg; microsomal CLint [9]: 644 µL/min/mg; clearance [3]: 81.7 mL/min/kg; Kp [7]: 1; Ratio (LLC-PK1): 1.1 |
| 30 | 2.1 | CC(C)[C@H](Cn1nccc1C(F)(F)F)OC(=O)Nc1ccc(F)cc1F |  |
| 25 | 0.9 | Cc1cccc(NC(=O)O[C@@H](Cn2nc(C(C)C)cc2C(C)C)C(C)C)c1 |  |
| 12 | 0.7 | CC(C)c1cc(C(C)C)n(CC(OC(=O)Nc2ccsc2)C(C)C)n1 (racemic) |  |
| -3 | > 100 | CC[C@H](Cn1nc(C(F)(F)F)cc1C1CCNCC1)OC(=O)Nc1ccc(F)cc1F |  |
| 20 | 0.46 | CC[C@H](Cn1nc(C(F)(F)F)cc1C1=CCCC1)OC(=O)Nc1ccc(F)cc1F |  |
| 15 | 0.89 | CC[C@H](Cn1ccc(C(F)(F)F)n1)OC(=O)Nc1ccc(F)cc1F |  |
| 89 | 0.34 | CC(C)c1cc(C(C)C)n(C[C@H](OC(=O)Nc2ccc(Oc3ccccc3)cc2)C(C)C)n1 |  |
| 12 | 1.3 | CC(C)c1cc(C(C)C)n([C@H](C)[C@@H](C)OC(=O)Nc2ccc(F)cc2F)n1 (racemic) |  |
| 59 | 0.13 | Cc1ccc(NC(=O)O[C@@H](Cn2nc(C(C)C)cc2C(C)C)C(C)C)cc1 |  |
| 19 | > 10 | CC(C)c1cc(C(C)C)n(C[C@@H](NC(=O)Nc2ccc(F)cc2F)C(C)C)n1 |  |
| 9 | > 50 | CC(C)c1cc(C(C)C)n(C[C@@H](OC(=O)Nc2ccc(F)cc2F)C(C)C)n1 |  |
| 18 | 0.38 | CC(C)c1cc(C(C)C)n(CC(OC(=O)Nc2ccccc2)C(C)C)n1 (racemic) |  |
| 3 | > 100 | CC[C@H](Cn1nc(C(F)(F)F)cc1C1CCCO1)OC(=O)Nc1ccc(F)cc1F (some centres not stated) |  |
